# In paper PMC8028158 (ACS Omega, 2021):
# Legend:
# TRPV3 = target: T1, TRPV3 (Homo sapiens, UniProt Q8NET8); test: Selectivity Ca2+ assay in TRPV3-expressing HEK293 cells; type: cell-based; conditions: 1s 50 μM; Fluo-8
# T1 sequence (Q8NET8 1-790): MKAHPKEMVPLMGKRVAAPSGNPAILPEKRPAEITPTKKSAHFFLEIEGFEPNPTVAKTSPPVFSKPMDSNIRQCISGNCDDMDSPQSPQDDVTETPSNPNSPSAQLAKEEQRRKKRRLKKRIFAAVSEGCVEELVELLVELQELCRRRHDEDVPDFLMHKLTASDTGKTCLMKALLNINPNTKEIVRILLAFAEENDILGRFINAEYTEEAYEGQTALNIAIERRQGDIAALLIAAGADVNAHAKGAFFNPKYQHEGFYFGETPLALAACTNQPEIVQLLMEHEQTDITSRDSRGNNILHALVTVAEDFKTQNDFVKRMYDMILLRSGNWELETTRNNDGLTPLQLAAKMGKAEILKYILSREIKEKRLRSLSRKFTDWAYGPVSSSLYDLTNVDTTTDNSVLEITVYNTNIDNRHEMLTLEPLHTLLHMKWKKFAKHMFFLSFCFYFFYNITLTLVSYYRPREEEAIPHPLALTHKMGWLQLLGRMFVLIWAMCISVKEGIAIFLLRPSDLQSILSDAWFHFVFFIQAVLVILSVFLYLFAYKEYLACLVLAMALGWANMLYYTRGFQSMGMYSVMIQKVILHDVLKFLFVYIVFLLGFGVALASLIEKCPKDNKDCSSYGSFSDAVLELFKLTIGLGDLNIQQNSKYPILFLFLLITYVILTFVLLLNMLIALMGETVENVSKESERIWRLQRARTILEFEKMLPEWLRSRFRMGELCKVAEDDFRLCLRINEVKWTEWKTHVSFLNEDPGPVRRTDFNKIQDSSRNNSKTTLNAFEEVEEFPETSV
# MKN-45 cells [1] = test: Wound-healing migration assay; type: cell-based, human; conditions: 5 μM, 24 h
# Summary of the method: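 MKN-45 cells were seeded and cultured overnight, then scratched with a pipette tip and treated with test compound. The wound was imaged at 0 and 24 h. The width of the cell-free zone was measured at six positions, and relative migration distance was calculated. A positive-control compound was run alongside.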
# TRPM8 = TRPM8 (Homo sapiens, UniProt Q7Z2W7); test: Selectivity Ca2+ assay in TRPM8-expressing HEK293 cells; type: cell-based; conditions: 1s 50 μM; Fluo-8
# TRPV1 = TRPV1 (Homo sapiens, UniProt Q8NER1); test: Selectivity Ca2+ assay in TRPV1-expressing HEK293 cells; type: cell-based; conditions: 1s 50 μM; Fluo-8
# MKN-45 cells [2] = test: Boyden chamber / Transwell cell migration assay; type: cell-based, human; conditions: 24 h
# Summary of the method: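 MKN-45 cells in serum-free medium were seeded with test compound on uncoated Transwell membranes (8 μm pores), with complete medium containing 10% FBS in the lower chamber, and left to migrate for 24 h. Cells on the upper surface were removed. Cells on the underside were fixed, stained with crystal violet and counted in six random fields. A positive-control compound was run alongside.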
# AGS cells = test: MTT cell viability assay, AGS; type: cell-based, human; conditions: Homo sapiens, AGS, 72 h, read-out: IC50 cell proliferation, AGS
# Summary of the method: (§1)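 Cells were seeded at 2000 per well, incubated overnight and exposed to test compound for 72 h. MTT was added for 4 h, formazan was dissolved in DMSO and absorbance was read at 570 nm. Viability was normalized to untreated wells, giving mean ± SEM of three trials. IC50 was calculated from relative survival.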
# mouse TRPC4 = target: T2, mouse TRPC4 (Mus musculus, UniProt Q9QUQ5); test: Selectivity assay in HEK293 cells co-expressing TRPC4 and μ-opioid receptor; type: cell-based; conditions: induced by DAMGO 1 μM
# T2 sequence (Q9QUQ5 1-974): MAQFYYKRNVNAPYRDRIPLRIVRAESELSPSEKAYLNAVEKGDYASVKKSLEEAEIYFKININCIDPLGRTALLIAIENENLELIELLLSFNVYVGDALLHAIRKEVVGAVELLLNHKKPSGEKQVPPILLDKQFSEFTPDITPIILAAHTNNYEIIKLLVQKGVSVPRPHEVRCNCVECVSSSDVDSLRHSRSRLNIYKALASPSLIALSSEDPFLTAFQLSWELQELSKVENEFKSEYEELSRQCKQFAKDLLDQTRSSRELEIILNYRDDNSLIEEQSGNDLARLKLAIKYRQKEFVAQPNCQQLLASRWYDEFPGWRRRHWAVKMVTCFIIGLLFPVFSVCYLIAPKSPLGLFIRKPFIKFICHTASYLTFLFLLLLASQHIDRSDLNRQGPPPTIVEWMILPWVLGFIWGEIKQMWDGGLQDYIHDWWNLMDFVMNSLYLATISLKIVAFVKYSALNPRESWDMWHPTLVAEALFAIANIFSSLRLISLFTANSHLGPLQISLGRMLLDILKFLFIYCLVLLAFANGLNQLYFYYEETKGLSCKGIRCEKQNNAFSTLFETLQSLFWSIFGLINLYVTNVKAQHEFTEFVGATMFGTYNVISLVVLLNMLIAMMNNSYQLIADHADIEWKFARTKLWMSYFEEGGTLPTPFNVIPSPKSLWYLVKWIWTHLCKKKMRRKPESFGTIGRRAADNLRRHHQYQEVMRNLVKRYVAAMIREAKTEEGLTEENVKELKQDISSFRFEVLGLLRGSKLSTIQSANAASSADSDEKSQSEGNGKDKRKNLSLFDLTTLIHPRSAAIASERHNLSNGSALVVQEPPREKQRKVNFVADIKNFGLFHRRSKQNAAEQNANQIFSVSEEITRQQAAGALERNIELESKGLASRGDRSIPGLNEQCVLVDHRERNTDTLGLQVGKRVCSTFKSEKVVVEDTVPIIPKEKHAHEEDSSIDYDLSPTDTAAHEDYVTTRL
# MKN-45 cells [3] = test: MTT cell viability assay, MKN-45; type: cell-based, human; conditions: Homo sapiens, MKN-45, 72 h, read-out: IC50 cell proliferation, MKN-45
# Summary of the method: as §1
# TRPM8, sequence (Q7Z2W7 whole entry, species assumed): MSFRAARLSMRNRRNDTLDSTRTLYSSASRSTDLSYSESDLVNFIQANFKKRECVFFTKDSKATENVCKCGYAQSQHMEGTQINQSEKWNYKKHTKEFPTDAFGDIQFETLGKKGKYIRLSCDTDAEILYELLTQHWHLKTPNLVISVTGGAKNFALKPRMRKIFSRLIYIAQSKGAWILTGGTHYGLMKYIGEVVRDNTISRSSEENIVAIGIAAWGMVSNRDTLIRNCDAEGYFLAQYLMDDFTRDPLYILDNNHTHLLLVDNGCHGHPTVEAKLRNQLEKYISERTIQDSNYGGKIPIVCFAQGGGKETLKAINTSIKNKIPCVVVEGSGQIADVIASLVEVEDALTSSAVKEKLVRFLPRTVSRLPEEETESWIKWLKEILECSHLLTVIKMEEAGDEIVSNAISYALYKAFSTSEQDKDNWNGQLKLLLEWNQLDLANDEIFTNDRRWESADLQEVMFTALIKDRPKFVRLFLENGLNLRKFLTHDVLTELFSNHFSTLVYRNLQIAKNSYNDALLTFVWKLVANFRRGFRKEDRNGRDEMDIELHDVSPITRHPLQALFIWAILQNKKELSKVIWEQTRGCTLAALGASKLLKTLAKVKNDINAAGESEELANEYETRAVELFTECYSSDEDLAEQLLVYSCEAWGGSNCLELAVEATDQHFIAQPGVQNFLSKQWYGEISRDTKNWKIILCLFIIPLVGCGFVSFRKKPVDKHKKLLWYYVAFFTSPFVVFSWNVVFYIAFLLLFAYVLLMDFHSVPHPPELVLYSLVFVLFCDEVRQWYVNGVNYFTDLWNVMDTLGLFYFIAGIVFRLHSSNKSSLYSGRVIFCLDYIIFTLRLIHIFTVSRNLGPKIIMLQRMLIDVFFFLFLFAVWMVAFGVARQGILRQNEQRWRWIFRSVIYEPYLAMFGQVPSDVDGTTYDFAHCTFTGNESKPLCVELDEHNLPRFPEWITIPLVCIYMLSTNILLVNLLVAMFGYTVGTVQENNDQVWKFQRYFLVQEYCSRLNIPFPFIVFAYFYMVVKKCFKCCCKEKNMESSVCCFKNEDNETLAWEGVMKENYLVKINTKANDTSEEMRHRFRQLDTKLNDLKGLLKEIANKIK
# TRPV1, sequence (Q8NER1 whole entry, species assumed): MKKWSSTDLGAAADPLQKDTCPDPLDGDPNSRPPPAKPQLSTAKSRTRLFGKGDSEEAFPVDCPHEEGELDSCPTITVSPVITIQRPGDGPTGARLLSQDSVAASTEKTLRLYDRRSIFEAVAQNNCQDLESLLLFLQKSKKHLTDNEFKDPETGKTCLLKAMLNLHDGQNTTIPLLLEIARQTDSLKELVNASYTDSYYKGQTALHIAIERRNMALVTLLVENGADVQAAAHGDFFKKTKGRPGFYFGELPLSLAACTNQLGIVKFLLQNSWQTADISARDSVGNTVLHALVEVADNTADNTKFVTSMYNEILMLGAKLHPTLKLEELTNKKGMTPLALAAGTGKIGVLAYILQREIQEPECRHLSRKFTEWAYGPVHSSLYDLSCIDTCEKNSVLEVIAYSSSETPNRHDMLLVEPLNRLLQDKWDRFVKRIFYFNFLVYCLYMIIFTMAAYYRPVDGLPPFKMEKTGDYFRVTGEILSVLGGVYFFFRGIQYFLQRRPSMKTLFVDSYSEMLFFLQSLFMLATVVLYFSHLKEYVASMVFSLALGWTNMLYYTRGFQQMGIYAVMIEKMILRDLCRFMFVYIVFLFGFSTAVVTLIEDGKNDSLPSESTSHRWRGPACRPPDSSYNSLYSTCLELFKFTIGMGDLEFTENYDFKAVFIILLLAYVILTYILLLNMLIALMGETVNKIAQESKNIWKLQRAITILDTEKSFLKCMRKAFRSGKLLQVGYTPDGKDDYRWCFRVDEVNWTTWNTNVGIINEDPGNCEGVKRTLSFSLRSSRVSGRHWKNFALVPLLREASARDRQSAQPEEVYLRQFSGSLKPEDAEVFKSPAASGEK
compound,measurement,setting,value
"COc1cccc2sc(N(CCN(C)C)C(=O)c3ccc4c(c3)CCCC4)nc12 [Compound 1s, N-(2-(dimethylamino)ethyl)-N-(4-methoxybenzo[d]thiazol-2-yl)-5,6,7,8-tetrahydronaphthalene-2-carboxamide]","Effect on agonist-induced Ca2+ response, TRPV3",TRPV3,did not significantly affect
same,MKN-45 cell migration (wound healing),MKN-45 cells [1],inhibited the MKN-45 cell migration
same,"Effect on agonist-induced Ca2+ response, TRPM8",TRPM8,did not significantly affect
same,"Effect on agonist-induced Ca2+ response, TRPV1",TRPV1,did not significantly affect
same,MKN-45 cell invasion (movement through the pores toward chemoattractant),MKN-45 cells [2],inhibited
same,IC50,AGS cells,12 ± 1.01 µM
same,Effect on TRPC4,mouse TRPC4,only partially inhibited
same,IC50,MKN-45 cells [3],8 ± 0.51 µM
